Laboratory results published in PMC4002258 (Biochimica et biophysica acta, 2013).
Marks after values point to notes of the source that are not given here.

Experiments:
Type in all cases: biochemical
[1] = molecular target: T1, human recombinant core 2 β1,6-GlcNAc-transferase (C2GnT1) (Homo sapiens, UniProt Q02742); experiment: Inhibition of C2GnT1; conditions: inhibitor 0.5 mM, 0.5 mM Galβ1–3GalNAcα-pnp acceptor
T1 sequence (Q02742 33-428 limits assumed): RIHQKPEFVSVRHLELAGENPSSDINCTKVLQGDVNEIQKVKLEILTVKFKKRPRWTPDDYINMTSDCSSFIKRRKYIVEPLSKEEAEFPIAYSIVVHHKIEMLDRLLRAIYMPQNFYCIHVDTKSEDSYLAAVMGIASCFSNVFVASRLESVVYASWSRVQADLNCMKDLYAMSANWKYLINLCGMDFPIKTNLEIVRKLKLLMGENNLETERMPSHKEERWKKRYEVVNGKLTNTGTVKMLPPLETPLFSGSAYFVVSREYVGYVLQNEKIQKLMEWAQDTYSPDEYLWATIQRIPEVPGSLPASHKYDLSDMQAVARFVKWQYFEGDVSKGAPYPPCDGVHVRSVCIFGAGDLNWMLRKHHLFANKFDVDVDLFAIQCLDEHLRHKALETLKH

[2] = molecular target: human recombinant core 1 β1,3-Gal-transferase (C1GalT) (Homo sapiens, UniProt Q9NS00); experiment: C1GalT glycosyltransferase assay; conditions: for C1GalT activity (%): acceptor substrate 0.5 mM, 0.5 mM GalNAcα-Bn set to 100%
Sequence of human recombinant core 1 β1,3-Gal-transferase (C1GalT) (Q9NS00 30-363 limits assumed): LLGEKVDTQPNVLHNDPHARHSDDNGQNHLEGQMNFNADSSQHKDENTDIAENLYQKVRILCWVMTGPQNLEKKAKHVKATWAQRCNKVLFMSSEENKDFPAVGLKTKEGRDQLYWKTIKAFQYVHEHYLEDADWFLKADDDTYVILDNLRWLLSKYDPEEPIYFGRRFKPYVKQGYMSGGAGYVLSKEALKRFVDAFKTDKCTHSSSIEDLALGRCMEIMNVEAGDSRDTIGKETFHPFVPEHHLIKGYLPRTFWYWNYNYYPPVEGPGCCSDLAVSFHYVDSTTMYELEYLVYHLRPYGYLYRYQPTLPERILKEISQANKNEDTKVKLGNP

[3] = molecular target: T2, human recombinant core 3 β1,3-GlcNAc-transferase (C3GnT) (Homo sapiens, UniProt Q6ZMB0); experiment: C3GnT glycosyltransferase assay; conditions: for C3GnT activity (%): acceptor substrate 0.5 mM, 0.5 mM GalNAcα-Bn set to 100%
T2 sequence (Q6ZMB0 32-384 limits assumed): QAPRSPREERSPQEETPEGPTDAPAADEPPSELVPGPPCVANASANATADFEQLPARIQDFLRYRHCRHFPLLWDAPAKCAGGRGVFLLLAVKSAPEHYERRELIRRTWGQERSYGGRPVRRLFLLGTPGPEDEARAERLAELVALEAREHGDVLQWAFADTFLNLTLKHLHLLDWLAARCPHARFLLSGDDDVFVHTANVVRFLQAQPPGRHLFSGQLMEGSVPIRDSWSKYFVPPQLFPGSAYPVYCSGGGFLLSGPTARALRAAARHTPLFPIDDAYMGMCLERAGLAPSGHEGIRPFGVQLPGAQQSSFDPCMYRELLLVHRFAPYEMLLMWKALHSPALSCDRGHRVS

[4] = molecular target: T2, human recombinant core 3 β1,3-GlcNAc-transferase (C3GnT); experiment: Inhibition of C3GnT; conditions: inhibitor 0.5 mM, 0.5 mM GalNAcα-Bn acceptor
In short: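 His-tagged human C3GnT from Sf9 cells, Ni2+-NTA purified, 0.003 mg protein per assay. Inhibitor at acceptor concentration unless indicated. Incubated 1 h at 37 °C, then cold-water stop. AG1×8 anion exchange; eluate counted by scintillation.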

[5] = molecular target: T1, human recombinant core 2 β1,6-GlcNAc-transferase (C2GnT1); experiment: C2GnT1 glycosyltransferase assay; conditions: acceptor substrate 0.5 mM; 0.5 mM Galβ1–3GalNAcα-pnp set to 100%
[6] = molecular target: T3, human recombinant core 2/4 β1,6-GlcNAc-transferase (C2GnT2) (Homo sapiens, UniProt O95395); conditions: acceptor substrate 0.5 mM; 0.5 mM Galβ1–3GalNAcα-pnp set to 100%
T3 sequence (O95395 27-438): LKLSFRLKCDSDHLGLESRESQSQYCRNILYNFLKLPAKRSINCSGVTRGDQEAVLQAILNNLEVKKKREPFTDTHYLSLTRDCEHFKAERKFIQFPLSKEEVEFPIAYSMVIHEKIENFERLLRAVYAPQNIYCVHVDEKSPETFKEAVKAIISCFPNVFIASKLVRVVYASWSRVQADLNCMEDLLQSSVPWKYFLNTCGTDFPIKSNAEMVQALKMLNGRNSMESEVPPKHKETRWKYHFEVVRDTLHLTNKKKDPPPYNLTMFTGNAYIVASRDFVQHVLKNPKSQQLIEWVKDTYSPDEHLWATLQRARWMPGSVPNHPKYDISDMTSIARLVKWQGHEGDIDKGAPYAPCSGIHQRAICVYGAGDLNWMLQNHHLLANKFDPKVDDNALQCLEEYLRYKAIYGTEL

Compound	C1GalT activity (%) [2]	C3GnT activity (%) [3]	C2GnT1 activity (%) [5]	C2GnT2 activity (%) [6]	also measured
CCCC(=O)N[C@H]1[C@@H](OCc2ccccc2)O[C@H](CO)[C@H](O)[C@@H]1O [2-N-Butyryl-GalNα-Bn, benzyl 2-butanamido-2-deoxy-α-D-galactoside]	<1%	<1%	<1%	<1%	C2GnT1 Inhibition (%) [1]: did not inhibit; C3GnT Inhibition (%) [4]: did not inhibit
CC(=O)N[C@@H]1C[C@@H](O)[C@@H](CO)O[C@@H]1OCc1ccccc1 [3-Deoxy-GalNAcα-Bn]	<1%	<1%	<1%	<1%	–
CC(=O)N[C@H]1[C@@H](OCc2ccccc2)O[C@H](CO)[C@H](O)[C@@H]1O [GalNAcα-Bn, reference compound]	100 ^a %	100 ^b %	<1%	<1%	Vmax ([2]; C1GalT, acceptor substrate): 0.14 µmol/h/mg; Km ([2]; C1GalT, apparent KM for acceptor substrate): 800 µM; Vmax ([3]; C3GnT, acceptor substrate): 0.95 µmol/h/mg; Km ([3]; C3GnT, apparent KM for acceptor substrate): 3000 µM
CC(=O)N[C@H]1[C@@H](OCc2ccccc2)O[C@H](C)[C@H](O)[C@@H]1O[C@@H]1O[C@H](CO)[C@H](O)[C@H](O)[C@H]1O [Galβ1–3(6-deoxy)GalNAcα-Bn]	<1%	<1%	<1%	<1%	–
CC(=O)N[C@H]1[C@@H](OCc2ccccc2)O[C@H](CO[C@@H]2O[C@H](CO)[C@@H](O[C@@H]3O[C@H](CO)[C@H](O)[C@H](O)[C@H]3O)[C@H](O)[C@H]2O)[C@H](O)[C@@H]1O [Galβ1–4Glcβ1–6GalNAcα-Bn]	63%	<1%	–	–	–
CC(=O)N[C@H]1[C@@H](OCc2ccccc2)O[C@H](CO[C@@H]2O[C@H](CO)[C@H](O)[C@H](O)[C@H]2O)[C@H](O)[C@@H]1O [Galβ1–6GalNAcα-Bn]	30%	<1%	–	–	–
CC(=O)N[C@H]1[C@@H](OCc2ccccc2)O[C@H](CO[C@@H]2O[C@H](CO)[C@@H](O)[C@H](O)[C@H]2NC(C)=O)[C@H](O)[C@@H]1O [GlcNAcβ1–6-GalNAcα-Bn]	74%	<1%	<1%	<1%	–
[2H]C([2H])([2H])O[C@@H]1O[C@H](CO[C@@H]2O[C@H](CO)[C@@H](O)[C@H](O)[C@H]2NC(C)=O)[C@H](O)[C@H](O)[C@H]1O [GlcNAcβ1–6-Galβ-OCD3]	<1%	<1%	–	–	–
AHGVT-(GalNAcα)SAPDTRPAPGSTAPPA	39%	15%	<1%	<1%	–
Ac-GHA-(GalNAcα)TSLPVTG-NH2	564%	22%	–	–	–
Ac-V-(GalNAcα)TP-NH2	71%	36%	–	–	–
TT-(GalNAcα)TVTPTPTG	99%	8%	–	–	–
TTTV-(GalNAcα)TPTPTG	270%	10%	–	–	–
TTTVTP-(GalNAcα)TPTG	259%	5%	–	–	–
